# Measured values gathered from unrelated publications.
# Each line is one published result; the experiments were not run side by side.
# Target: Serine/threonine-protein kinase Nek1 (NEK1, Homo sapiens, UniProt Q96PY6)
# Sequence (Q96PY6 1-1258, as in one of the studies): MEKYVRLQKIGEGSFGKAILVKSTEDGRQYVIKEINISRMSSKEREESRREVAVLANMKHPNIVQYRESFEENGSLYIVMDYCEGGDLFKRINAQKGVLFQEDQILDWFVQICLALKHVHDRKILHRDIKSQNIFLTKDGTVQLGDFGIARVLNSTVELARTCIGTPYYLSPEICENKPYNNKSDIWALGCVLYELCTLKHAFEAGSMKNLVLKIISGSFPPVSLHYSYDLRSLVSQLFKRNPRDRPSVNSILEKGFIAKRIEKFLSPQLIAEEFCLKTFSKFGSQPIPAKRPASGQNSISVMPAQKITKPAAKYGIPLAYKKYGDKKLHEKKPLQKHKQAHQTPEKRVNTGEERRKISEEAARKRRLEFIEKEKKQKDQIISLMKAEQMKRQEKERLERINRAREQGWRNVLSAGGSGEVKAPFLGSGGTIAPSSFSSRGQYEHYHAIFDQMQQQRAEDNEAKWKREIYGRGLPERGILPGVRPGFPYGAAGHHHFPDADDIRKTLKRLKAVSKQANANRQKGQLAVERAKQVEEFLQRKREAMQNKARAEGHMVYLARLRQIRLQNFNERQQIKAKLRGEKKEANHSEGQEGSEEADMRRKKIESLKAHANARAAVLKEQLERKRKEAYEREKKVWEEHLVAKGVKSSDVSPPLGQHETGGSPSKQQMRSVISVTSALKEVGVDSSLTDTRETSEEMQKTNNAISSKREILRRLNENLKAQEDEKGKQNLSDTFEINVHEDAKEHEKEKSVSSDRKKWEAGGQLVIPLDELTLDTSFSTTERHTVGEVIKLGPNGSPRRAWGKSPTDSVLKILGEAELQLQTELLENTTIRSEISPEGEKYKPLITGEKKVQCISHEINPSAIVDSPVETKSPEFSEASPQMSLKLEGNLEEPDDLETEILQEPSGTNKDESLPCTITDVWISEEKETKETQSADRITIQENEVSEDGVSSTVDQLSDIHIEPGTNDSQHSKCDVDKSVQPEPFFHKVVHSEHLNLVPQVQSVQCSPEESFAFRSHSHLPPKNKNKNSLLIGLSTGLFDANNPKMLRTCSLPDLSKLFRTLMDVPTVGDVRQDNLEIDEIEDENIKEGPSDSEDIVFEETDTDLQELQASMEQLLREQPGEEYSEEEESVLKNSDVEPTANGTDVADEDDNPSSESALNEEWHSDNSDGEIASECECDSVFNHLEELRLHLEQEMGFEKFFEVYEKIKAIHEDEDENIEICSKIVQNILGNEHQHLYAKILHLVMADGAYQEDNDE
Structure (SMILES),test,system,setting,quantity,value
COc1cc(Nc2ncc(F)c(Nc3ccc4c(n3)NC(=O)C(C)(C)O4)n2)cc(OC)c1OC,"binding, competition with immobilised ligand",,10 µM,inhibition,96%
Cn1cc(-c2cc(F)cc(N3CCn4c(cc5c4CCCC5)C3=O)c2CO)cc(Nc2ccc(N3CCN(C4COC4)CC3)cn2)c1=O,"enzyme activity, inhibitor",,0.1 µM,inhibition,-3%
Cn1cncc1[C@](O)(COc1ccc(C#N)cc1-c1ccc(OC(F)(F)F)cc1)c1ccc(C#N)cc1,"cell-free assay, competition with immobilised ligand",,1 µM,remaining binding,80%
Cc1nn(C)cc1-c1nc2c(N3CCN(Cc4ccc(Cl)cc4)CC3)c(Cl)cnc2[nH]1,"binding, competition with immobilised ligand",,1 µM,remaining binding,82%
CCN1CCN(Cc2ccc(NC(=O)c3ccc(C)c(/C=C/c4cnc5[nH]ccc5c4OC)c3)cc2C(F)(F)F)CC1,"target engagement in cells, inhibitor, chemoproteomics",A-375,50 nM,inhibition,-17%
Cn1cc(-c2cccc(N3CCc4c(sc5c4CC(C)(C)C5)C3=O)c2CO)cc(Nc2ccncn2)c1=O,"enzyme activity, inhibitor",,1 µM,inhibition,5%
COCc1c(-c2cc3cc(C)cc(OC)c3s2)c2c(N)ncnn2c1CN1CCNC(=O)C1,"cell-free assay, competition with immobilised ligand",,1 µM,inhibition,78%
CC(C)(C)c1cc(C=C(C#N)C#N)cc(Br)c1O,"enzyme activity, inhibitor",,0.5 µM,remaining activity,97.7%
O=C(NCc1ncc(C(F)(F)F)cc1Cl)c1ccc2c(c1)C1(CCS(=O)(=O)CC1)[C@@H](C1CC1)N2S(=O)(=O)c1ccc(F)cc1,"cell-free assay, competition with immobilised ligand",,1 µM,remaining binding,96%
Nc1ncc(-c2nc(N3CCOCC3)nc(N3CCOCC3)n2)c(C(F)F)n1,"binding, competition with immobilised ligand",,10 µM,remaining binding,99%
COc1ncccc1-c1cnn2ccc(N3CCN(C(=O)OC(C)C)CC3)nc12,"binding, competition with immobilised ligand",,1 µM,remaining binding,100%
O=c1[nH]c2ccccc2n1C1CCN(Cc2ccc(-c3[nH]c4cc5ncnc5cc4nc3-c3ccccc3)cc2)CC1,cell-free assay,,0.5 µM,remaining signal,101%
